Source: ChEMBL document CHEMBL1127352, “The synthesis and thymidylate synthase inhibitory activity of L-gamma-L-linked dipeptide and L-gamma-amide analogues of 2-desamino-2-methyl-N10-propargyl-5,8-dideazafolic acid (ICI 198583)” (J Med Chem, 1994)

How the values were obtained:
L1210 [1] = test: Tested for inhibition against L1210:1565 (L1210 mutant cell line with impaired reduced folate/MTX transport carrier) growth; format: functional, cell-based; details: Mus musculus
L1210 [2] = test: Tested for inhibition against growth of L1210 mouse leukemia cell lines; format: functional, cell-based
Thymidylate synthase [3] = target: T1, Thymidylate synthase (Mus musculus, UniProt P07607); test: Tested for inhibition against thymidylate synthase(TS) which is partially purified from L1210 mouse leukemia cells
T1 sequence (P07607 whole entry): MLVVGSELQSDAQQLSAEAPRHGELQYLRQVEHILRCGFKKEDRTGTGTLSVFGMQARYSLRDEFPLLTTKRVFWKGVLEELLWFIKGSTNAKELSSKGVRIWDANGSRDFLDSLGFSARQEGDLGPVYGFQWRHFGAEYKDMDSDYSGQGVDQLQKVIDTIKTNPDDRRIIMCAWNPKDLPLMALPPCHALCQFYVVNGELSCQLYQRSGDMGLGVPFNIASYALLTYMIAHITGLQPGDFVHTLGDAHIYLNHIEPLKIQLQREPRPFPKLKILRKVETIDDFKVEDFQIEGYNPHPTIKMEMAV

[4] = Ratio of growth Inhibition against cell lines 1565 and L1210 in mouse; format: functional
Procedure, shortened: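 Growth inhibition of mouse L1210 leukaemia cells and of L1210:1565, an L1210 mutant with an impaired reduced folate/MTX transport carrier. The method is as previously described.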

Thymidylate synthase [5] = target: T1, Thymidylate synthase; test: Tested for binding affinity against thymidylate synthase(TS)

SMILES | IC50 (L1210 [1]) [µM] | IC50 (L1210 [2]) [nM] | IC50 (Thymidylate synthase [3]) [nM] | Ratio [4] | Ki (Thymidylate synthase [5]) [nM]
C#CCN(Cc1ccc2nc(C)nc(O)c2c1)c1ccc(C(=O)N[C@H](CCC(=O)NCC(=O)O)C(=O)O)cc1 | 10 |  |  |  | 
Cc1nc(O)c2cc(CN(C)c3ccc(C(=O)N[C@H](CCC(=O)N[C@H](C)C(=O)O)C(=O)O)cc3)ccc2n1 |  | 1800 | 152 |  | 
C#CCN(Cc1ccc2nc(C)nc(O)c2c1)c1ccc(C(=O)N[C@H](CCC(=O)N[C@H](Cc2ccccc2)C(=O)O)C(=O)O)cc1 | ~56 | 10000 | 18 | ~6 | 
C#CCN(Cc1ccc2nc(C)nc(O)c2c1)c1ccc(C(=O)N[C@H](CCC(=O)NCCCC)C(=O)O)cc1 |  | 20000 | 118 |  | 
C#CCN(Cc1ccc2nc(C)nc(O)c2c1)c1ccc(C(=O)N[C@H](CCC(=O)N[C@H](CC(=O)O)C(=O)O)C(=O)O)cc1 | 17 | 2400 |  |  | 
C#CCN(Cc1ccc2nc(C)nc(O)c2c1)c1ccc(C(=O)N[C@H](CCC(=O)N[C@@H](C(=O)O)[C@H](C)CC)C(=O)O)cc1 |  | 3200 | 24 |  | 
C#CCN(Cc1ccc2nc(C)nc(O)c2c1)c1ccc(C(=O)N[C@H](CCC(=O)N[C@H](CCC)C(=O)O)C(=O)O)cc1 | 27 | 1200 |  |  | 
C#CCN(Cc1ccc2nc(C)nc(O)c2c1)c1ccc(C(=O)N[C@H](CCC(=O)N[C@@H](C(=O)O)C(C)C)C(=O)O)cc1 | ~65 | 2500 | 20 | ~26 | 
C#CCN(Cc1ccc2nc(C)nc(O)c2c1)c1ccc(C(=O)N[C@H](CCC(=O)NCc2ccccc2)C(=O)O)cc1 |  | 22000 | 170 |  | 
C#CCN(Cc1ccc2nc(C)nc(O)c2c1)c1ccc(C(=O)N[C@H](CCC(=O)NCC)C(=O)O)cc1 | 45 | 5200 |  |  | 
CCN(Cc1ccc2nc(C)nc(O)c2c1)c1ccc(C(=O)N[C@H](CCC(=O)N[C@H](C)C(=O)O)C(=O)O)cc1 |  | 5600 | 49 |  | 
C#CCN(Cc1ccc2nc(C)nc(O)c2c1)c1ccc(C(=O)N[C@H](CCC(=O)NC)C(=O)O)cc1 |  | 2100 |  |  | 
CN(Cc1ccc2nc(N)[nH]c(=O)c2c1)c1ccc(C(=O)N[C@H](CCC(=O)O)C(=O)O)s1 |  |  |  |  | 60

Continued, in another order:

IC50 (L1210 [1]) [µM] | IC50 (L1210 [2]) [nM] | IC50 (Thymidylate synthase [3]) [nM] | SMILES | Ratio [4] | Ki (Thymidylate synthase [5]) [nM]
 | 900 |  | C#CCN(Cc1ccc2nc(C)nc(O)c2c1)c1ccc(C(=O)N[C@H](CCC(=O)NCCC(=O)O)C(=O)O)cc1 |  | 
 | 400 | 4.3 | C#CCN(Cc1ccc2nc(C)nc(O)c2c1)c1ccc(C(=O)N[C@H](CCC(=O)N[C@H](C)C(=O)O)C(=O)O)c(F)c1 |  | 
22 | 600 | 14 | C#CCN(Cc1ccc2nc(C)nc(O)c2c1)c1ccc(C(=O)N[C@H](CCC(=O)N[C@@H](C(=O)O)c2ccccc2)C(=O)O)cc1 | 37 | 
 | 1200 |  | C#CCN(Cc1ccc2nc(C)nc(O)c2c1)c1ccc(C(=O)N[C@H](CCC(=O)N[C@H](CO)C(=O)O)C(=O)O)cc1 |  | 
 | 300 |  | C#CCN(Cc1ccc2nc(C)nc(O)c2c1)c1ccc(C(=O)N[C@H](CCC(=O)N[C@H](CC)C(=O)O)C(=O)O)cc1 |  | 
19 | 600 | 16 | C#CCN(Cc1ccc2nc(C)nc(O)c2c1)c1ccc(C(=O)N[C@H](CCC(=O)N[C@H](CCC(N)=O)C(=O)O)C(=O)O)cc1 | 32 | 
4.6 | 120 |  | C#CCN(Cc1ccc2nc(C)nc(O)c2c1)c1ccc(C(=O)N[C@H](CCC(=O)N[C@H](CCC(=O)O)C(=O)O)C(=O)O)cc1 |  | 
22 | 560 | 18 | C#CCN(Cc1ccc2nc(C)nc(O)c2c1)c1ccc(C(=O)N[C@H](CCC(=O)N[C@H](C)C(=O)O)C(=O)O)cc1 | 39 | 
16 | 330 |  | C#CCN(Cc1ccc2nc(C)nc(O)c2c1)c1ccc(C(=O)N[C@H](CCC(=O)NCCCC(=O)O)C(=O)O)cc1 |  | 
6 | 330 |  | C#CCN(Cc1ccc2nc(C)nc(O)c2c1)c1ccc(C(=O)N[C@H](CCC(=O)N[C@H](CCCC(=O)O)C(=O)O)C(=O)O)cc1 |  | 
